# In ChEMBL document CHEMBL2086239, “Synthesis and biological evaluation of combretastatin-amidobenzothiazole conjugates as potential anticancer agents” (Eur J Med Chem, 2012):
# The source made the active and inactive calls. The rule behind the calls is not given here.
# How the values were obtained:
# Type in all cases: functional
# COLO 205 = assay: Growth inhibition of human COLO205 cells after 48 hrs by SRB assay; details: COLO 205, 48 h
# How it was run: (§1)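 NCI 60-cell-line screen: after preliminary screening, tested at five dose concentrations on 59 human tumour lines covering leukemia, lung, colon, CNS, melanoma, ovarian, renal, prostate and breast.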
# SNB-19 = assay: Growth inhibition of human SNB19 cells after 48 hrs by SRB assay
# How it was run: (§2)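 NCI 60-cell-line panel, five-dose testing after preliminary screen; sulforhodamine B protein assay in DMEM with 10% FBS, 37 °C, 5% CO2, 100% humidity. Cells seeded and incubated 24 h before compound addition, then exposed 48 h. Absorbance read at 560 nm; growth percentage relative to control wells; GI50 taken as concentration giving 50% growth inhibition.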
# MDA-MB-231 = assay: Growth inhibition of human MDA-MB-231 cells after 48 hrs by SRB assay; details: MDA-MB-231, 48 h; how it was run: as §1
# NCI-H522 = assay: Growth inhibition of human NCI-H522 cells after 48 hrs by SRB assay; details: NCI-H522, 48 h; how it was run: as §1
# MCF7 [1] = assay: Cytotoxicity against human MCF7 cells after 48 hrs assessed as inhibition of cell growth at 10 uM after 48 hrs by SRB assay relative to control; details: MCF7, 48 h, read-out: GI
# How it was run: (§3)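 SRB protein assay in DMEM with 10% FBS at 37 °C, 5% CO2, 100% relative humidity. Cells seeded in 96-well plates, incubated 24 h, then exposed to drug at 10 µM for 48 h and processed per standard protocol. Absorbance read at 560 nm; growth percentage calculated for test wells relative to control wells.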
# UO-31 = assay: Growth inhibition of human UO31 cells after 48 hrs by SRB assay; details: UO-31, 48 h; how it was run: as §2
# OVCAR-4 = assay: Growth inhibition of human OVCAR4 cells after 48 hrs by SRB assay; details: OVCAR-4, 48 h; how it was run: as §1
# HCC 2998 = assay: Growth inhibition of human HCC2998 cells after 48 hrs by SRB assay; how it was run: as §1
# LOX IMVI = assay: Growth inhibition of human LOXIMVI cells after 48 hrs by SRB assay; how it was run: as §1
# SNB-75 = assay: Growth inhibition of human SNB75 cells after 48 hrs by SRB assay; details: SNB-75, 48 h; how it was run: as §2
# SN12C = assay: Growth inhibition of human SN12C cells after 48 hrs by SRB assay; how it was run: as §2
# MCF7 [2] = assay: Cell cycle arrest in human MCF7 cells assessed as accumulation at G2/M phase at 4 uM after 24 hrs by FACS analysis (reference value: 34.88%)
# TK-10 = assay: Growth inhibition of human TK10 cells after 48 hrs by SRB assay; details: TK-10, 48 h; how it was run: as §2
# EKVX = assay: Growth inhibition of human EKVX cells after 48 hrs by SRB assay; how it was run: as §1
# HOP-62 = assay: Growth inhibition of human HOP62 cells after 48 hrs by SRB assay; details: HOP-62, 48 h; how it was run: as §1
# IGROV-1 = assay: Growth inhibition of human IGROV1 cells after 48 hrs by SRB assay; details: IGROV-1, 48 h; how it was run: as §1
# HCT-116 = assay: Growth inhibition of human HCT116 cells after 48 hrs by SRB assay; details: HCT-116, 48 h; how it was run: as §1
# M14 = assay: Growth inhibition of human M14 cells after 48 hrs by SRB assay; details: M14, 48 h; how it was run: as §1
# UACC-257 = assay: Growth inhibition of human UACC257 cells after 48 hrs by SRB assay; details: UACC-257, 48 h; how it was run: as §2
# A498 = assay: Growth inhibition of human A498 cells after 48 hrs by SRB assay; details: A498, 48 h; how it was run: as §1
# MCF7 [3] = assay: Cell cycle arrest in human MCF7 cells assessed as accumulation at G1 phase at 4 uM after 24 hrs by FACS analysis (reference value: 58.33%)
# NCI-H460 = assay: Growth inhibition of human NCI-H460 cells after 48 hrs by SRB assay; details: NCI-H460, 48 h; how it was run: as §1
# MOLT-4 = assay: Growth inhibition of human MOLT4 cells after 48 hrs by SRB assay; details: MOLT-4, 48 h; how it was run: as §1
# A549 = assay: Cytotoxicity against human A549 cells assessed as inhibition of cell growth at 10 uM after 48 hrs by SRB assay relative to control; details: A549, 48 h, read-out: GI; how it was run: as §3
# DU-145 = assay: Growth inhibition of human DU145 cells after 48 hrs by SRB assay; details: DU-145, 48 h; how it was run: as §1
# T47D = assay: Growth inhibition of human T47D cells after 48 hrs by SRB assay; how it was run: as §2
# NCI-H226 = assay: Growth inhibition of human NCI-H226 cells after 48 hrs by SRB assay; details: NCI-H226, 48 h; how it was run: as §1
# Hs-578T = assay: Growth inhibition of human Hs578T cells after 48 hrs by SRB assay; how it was run: as §1
# OVCAR-8 = assay: Growth inhibition of human OVCAR8 cells after 48 hrs by SRB assay; details: OVCAR-8, 48 h; how it was run: as §1
# PC-3 = assay: Cytotoxicity against human PC3 cells after 48 hrs assessed as inhibition of cell growth at 10 uM after 48 hrs by SRB assay relative to control; details: PC-3, 48 h, read-out: GI; how it was run: as §3
# HT-29 = assay: Growth inhibition of human HT-29 cells after 48 hrs by SRB assay; details: HT-29, 48 h; how it was run: as §1
# NCI-H23 = assay: Growth inhibition of human NCI-H23 cells after 48 hrs by SRB assay; details: NCI-H23, 48 h; how it was run: as §1
# CCRF-CEM = assay: Growth inhibition of human CCRF-CEM cells after 48 hrs by SRB assay; how it was run: as §1
# MDA-MB-468 = assay: Growth inhibition of human MDA-MB-468 cells after 48 hrs by SRB assay; details: MDA-MB-468, 48 h; how it was run: as §1
# ACHN = assay: Growth inhibition of human ACHN cells after 48 hrs by SRB assay; how it was run: as §1
# CAKI-1 = assay: Growth inhibition of human Caki1 cells after 48 hrs by SRB assay; details: CAKI-1, 48 h; how it was run: as §1
# SF-295 = assay: Growth inhibition of human SF295 cells after 48 hrs by SRB assay; details: SF-295, 48 h; how it was run: as §2
# UACC-62 = assay: Growth inhibition of human UACC62 cells after 48 hrs by SRB assay; details: UACC-62, 48 h; how it was run: as §2
# RPMI-8226 = assay: Growth inhibition of human RPMI8226 cells after 48 hrs by SRB assay; details: RPMI-8226, 48 h; how it was run: as §1
# K562 = assay: Growth inhibition of human K562 cells after 48 hrs by SRB assay; details: K562, 48 h; how it was run: as §1
# HEp-2 = assay: Cytotoxicity against human Hep2 cells after 48 hrs assessed as inhibition of cell growth at 10 uM after 48 hrs by SRB assay relative to control; details: HEp-2, 48 h, read-out: GI; how it was run: as §3
# HOP-92 = assay: Growth inhibition of human HOP92 cells after 48 hrs by SRB assay; details: HOP-92, 48 h; how it was run: as §1
# U-251 = assay: Growth inhibition of human U251cells after 48 hrs by SRB assay; details: U-251, 48 h; how it was run: as §2
smiles,measurement,setting,value
COc1ccc2nc(NC(=O)COc3cc(/C=C\c4cc(OC)c(OC)c(OC)c4)ccc3OC)sc2c1,GI50,COLO 205,3.89 µM
same,GI50,"SNB-19; SNB-19, 48 h",6.3 µM
same,GI50,MDA-MB-231,5.4 µM
same,GI50,NCI-H522,3.09 µM
same,inhibition of growth at 10 µM,MCF7 [1],53%
same,GI50,UO-31,4.31 µM
same,GI50,OVCAR-4,5.31 µM
same,GI50,"HCC 2998; HCC 2998, 48 h",7.34 µM
same,GI50,LOX IMVI,4.17 µM
same,GI50,SNB-75,1.91 µM
same,GI50,SN12C,5.75 µM
same,Activity,MCF7 [2],30.07%
same,GI50,TK-10,7.54 µM
same,GI50,EKVX,5.11 µM
same,GI50,HOP-62,23 µM
same,GI50,IGROV-1,7 µM
same,GI50,HCT-116,3.7 µM
same,GI50,M14,4.33 µM
same,GI50,UACC-257,63 µM
same,GI50,A498,3.5 µM
same,Activity,MCF7 [3],62.81%
same,GI50,NCI-H460,3.73 µM
same,GI50,MOLT-4,3.87 µM
same,inhibition of growth at 10 µM,A549,45%
same,GI50,DU-145,2.04 µM
same,GI50,T47D,4.03 µM
same,GI50,NCI-H226,4.51 µM
same,GI50,Hs-578T,4.15 µM
same,GI50,OVCAR-8,5.28 µM
same,inhibition of growth at 10 µM,PC-3,33%
same,GI50,HT-29,3.34 µM
same,GI50,NCI-H23,3.91 µM
same,GI50,CCRF-CEM,3.87 µM
same,GI50,MDA-MB-468,2.29 µM
same,GI50,ACHN,7.77 µM
same,GI50,CAKI-1,3.2 µM
same,GI50,SF-295,1.84 µM
same,GI50,UACC-62,5.93 µM
same,GI50,RPMI-8226,5.43 µM
same,GI50,K562,3.6 µM
same,inhibition of growth at 10 µM,HEp-2,71%
same,GI50,HOP-92,6.28 µM
same,GI50,U-251,4 µM
COc1ccc(/C=C\c2cc(OC)c(OC)c(OC)c2)cc1OCC(=O)Nc1nc2ccc(F)cc2s1,GI50,COLO 205,7.78 µM
same,GI50,SNB-19,inactive
same,GI50,MDA-MB-231,9.34 µM
same,GI50,NCI-H522,2.92 µM
same,inhibition of growth at 10 µM,MCF7 [1],56%
same,GI50,UO-31,2.56 µM
same,GI50,OVCAR-4,7.3 µM
same,GI50,HCC 2998,inactive
same,GI50,LOX IMVI,3.23 µM
same,GI50,SNB-75,4.39 µM
same,GI50,SN12C,4.61 µM
same,Activity,MCF7 [2],42.08%
same,GI50,TK-10,9.89 µM
same,GI50,EKVX,5.72 µM
same,GI50,HOP-62,5.7 µM
same,GI50,IGROV-1,4.17 µM
same,GI50,HCT-116,4.48 µM
same,GI50,M14,6.82 µM
same,GI50,UACC-257,8.69 µM
same,GI50,A498,6.25 µM
same,Activity,MCF7 [3],44.28%
same,GI50,NCI-H460,4.36 µM
same,GI50,MOLT-4,3.07 µM
same,inhibition of growth at 10 µM,A549,44%
same,GI50,DU-145,8.97 µM
same,GI50,T47D,3.39 µM
same,GI50,NCI-H226,5.6 µM
same,GI50,Hs-578T,inactive
same,GI50,OVCAR-8,7.15 µM
same,inhibition of growth at 10 µM,PC-3,32%
same,GI50,HT-29,9.63 µM
same,GI50,NCI-H23,4.26 µM
same,GI50,CCRF-CEM,3.7 µM
same,GI50,MDA-MB-468,3.68 µM
same,GI50,ACHN,3.33 µM
same,GI50,CAKI-1,2.78 µM
same,GI50,SF-295,4.29 µM
same,GI50,UACC-62,4.05 µM
same,GI50,RPMI-8226,6.36 µM
same,GI50,K562,3.62 µM
same,inhibition of growth at 10 µM,HEp-2,64%
same,GI50,HOP-92,5.73 µM
same,GI50,U-251,4.33 µM
